Experimental data from ChEMBL document CHEMBL3232870, “Discovery of 3-(4-methanesulfonylphenoxy)-N-[1-(2-methoxy-ethoxymethyl)-1H-pyrazol-3-yl]-5-(3-methylpyridin-2-yl)-benzamide as a novel glucokinase activator (GKA) for the treatment of type 2 diabetes mellitus” (Bioorg Med Chem, 2014).

Experiments:
[1] = Tmax in male Sprague-Dawley rat at 500 mg/kg, po measured on day 14; assay type: ADME, organism-based; parameters: dose 500 mg/kg, route oral; details: in vivo
In short: (§1)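 Sprague–Dawley rats of both sexes, 5 weeks old at arrival, received daily oral gavage at 0, 250, 500 or 1000 mg/kg/day for 14 days. Vehicle was 0.5% methylcellulose at 10 mL/kg. Toxicokinetics were taken on Day 1 and Day 14. Necropsy was by Day 15. Testis was fixed in modified Davidson's fixative, paraffin-sectioned and H&E-stained, with histopathology on control and high-dose groups only.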

[2] = Tmax in male Sprague-Dawley rat at 500 mg/kg, po measured on day 1; assay type: ADME, organism-based; parameters: dose 500 mg/kg, route oral; details: in vivo; in short: as §1
[3] = Increase in 11 mM glucose-stimulated insulin secretion in Sprague-Dawley rat Pancreatic islet measured for 1 hr by ELISA; assay type: functional
In short: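 Islets isolated from male Sprague–Dawley rat pancreas, five per well. Islets were pre-incubated 30 min in HEPES-buffered Krebs–Ringer buffer (pH 7.4) with low glucose, then moved to the same buffer with glucose (11 mM) plus test compound. Static incubation ran at 37 °C in a shaking waterbath under 5% CO₂. Buffer was sampled at 1 h, insulin measured by ELISA, and reported as % increase versus control.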

[4] = Cmax in male Sprague-Dawley rat at 500 mg/kg, po measured on day 1; assay type: ADME, organism-based; parameters: dose 500 mg/kg, route oral; details: in vivo
In short: (§2)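 Sprague–Dawley rats, 5 weeks old at arrival, both sexes. Given the compound by oral gavage once daily for 14 days at 0, 250, 500 or 1000 mg/kg/day, with 0.5% methylcellulose as vehicle. Toxicokinetic parameters were determined on Day 1 and Day 14.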

[5] = Tmax in female Sprague-Dawley rat at 500 mg/kg, po measured on day 14; assay type: ADME, organism-based; parameters: dose 500 mg/kg, route oral; details: in vivo; in short: as §1
Mus musculus [6] = assay: Toxicity in C57BL/J6 mouse assessed as hypoglycemia at 150 mg/kg, po; details: in vivo
Salmonella typhimurium [7] = assay: Genotoxicity in Salmonella typhimurium TA98 assessed as increase in number of revertants at 1.5 to 5000 ug/plate by Ames test in presence of S9 fraction; assay type: toxicity, organism-based; details: salmonella enterica subsp. enterica serovar typhimurium
In short: (§3)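 Ames reverse mutation test by direct plate incorporation in S. typhimurium TA98 and TA100, with or without Aroclor 1254-induced rat liver S9 mix. Compound in DMSO at 1.5–5000 µg/plate, plated in top agar, incubated 37 °C for about 50 h, then revertant colonies counted. Plates were checked for precipitation and cytotoxicity. A positive was a reproducible, dose-related increase in revertants of more than 2-fold.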

Rattus norvegicus [8] = assay: Toxicity in Sprague-Dawley rat assessed as seminiferous tubule vacuolation at 250 to 1000 mg/kg, po by hematoxylin and eosin staining-based microscopy; assay type: organism-based; parameters: dose 250-1000 mg/kg, route oral; details: in vivo; in short: as §1
Rattus norvegicus [9] = assay: Toxicity in Sprague-Dawley rat assessed as seminiferous tubule degeneration at 250 to 1000 mg/kg, po by hematoxylin and eosin staining-based microscopy; assay type: organism-based; parameters: dose 250-1000 mg/kg, route oral; details: in vivo; in short: as §1
[10] = Cmax in male Sprague-Dawley rat at 250 mg/kg, po measured on day 14; assay type: ADME, organism-based; parameters: dose 250 mg/kg, route oral; details: in vivo; in short: as §2
[11] = Cmax in female Sprague-Dawley rat at 1000 mg/kg, po measured on day 1; assay type: ADME, organism-based; parameters: dose 1000 mg/kg, route oral; details: in vivo; in short: as §2
[12] = Cmax in ICR mouse at 3 mg/kg, iv and 10 mg/kg, po; assay type: ADME, organism-based; details: in vivo
In short: (§4)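 Male ICR mice and 7-week-old SD rats received a 3 mg/kg intravenous bolus or a 10 mg/kg oral gavage dose. Plasma was deproteinized with acetonitrile (2 volumes) and compound measured by HPLC. Parameters came from noncompartmental analysis.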

MIN6 = assay: Increase in 11 mM glucose-stimulated insulin secretion in mouse MIN6 cells measured for 1 hr by ELISA; assay type: functional
[13] = Cmax in female Sprague-Dawley rat at 250 mg/kg, po measured on day 1; assay type: ADME, organism-based; parameters: dose 250 mg/kg, route oral; details: in vivo; in short: as §2
[14] = AUC (0 to t) in male Sprague-Dawley rat at 1000 mg/kg, po measured on day 1; assay type: ADME, organism-based; parameters: dose 1000 mg/kg, route oral; details: plasma; in short: as §2
[15] = AUC (0 to t) in female Sprague-Dawley rat at 500 mg/kg, po measured on day 1; assay type: ADME, organism-based; parameters: dose 500 mg/kg, route oral; details: plasma; in short: as §2
Salmonella typhimurium [16] = assay: Cytotoxicity in Salmonella typhimurium TA98 at 1.5 to 5000 ug/plate in absence of S9 fraction; assay type: organism-based; details: salmonella enterica subsp. enterica serovar typhimurium; in short: as §3
Mus musculus [17] = assay: Toxicity in C57BL/J6 db/db mouse assessed as effect on serum lipids at 30 to 100 mg/kg, po; details: in vivo
[18] = Cmax in male Sprague-Dawley rat at 250 mg/kg, po measured on day 1; assay type: ADME, organism-based; parameters: dose 250 mg/kg, route oral; details: in vivo; in short: as §2
Salmonella typhimurium [19] = assay: Genotoxicity in Salmonella typhimurium TA100 assessed as increase in number of revertants at 1.5 to 5000 ug/plate by Ames test in absence of S9 fraction; assay type: toxicity, organism-based; details: salmonella enterica subsp. enterica serovar typhimurium; in short: as §3
Mus musculus [20] = assay: Toxicity in fasting C57BL/J6 mouse assessed as glucose level at 50 mg/kg, po measured after 60 mins; assay type: organism-based; parameters: dose 50 mg/kg, route oral; details: in vivo, 1 h
In short: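 Eight-week-old male C57BL/6 mice were fasted 6 h with free access to water, then dosed orally with compound or 0.5% methylcellulose vehicle, with no glucose challenge. Blood glucose was followed up to 360 min, n = 6 per group.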

Cytochrome P450 2C19 = Cytochrome P450 2C19 (Homo sapiens, UniProt P33261); assay: Inhibition of CYP2C19 in human liver microsomes; assay type: ADME
In short: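 Pooled human liver microsomes (0.25 mg/mL) with a CYP-selective substrate and test compound, preincubated at 37 °C. Stopped on ice with ice-cold acetonitrile, centrifuged, and the supernatant analysed by LC–MS/MS.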

Mus musculus [21] = assay: Antidiabetic activity in glucose-treated C57BL/J6 db/db mouse assessed as reduction of glucose AUC at 30 to 100 mg/kg, po administered for 2 weeks preincubated for 30 mins followed by glucose challenge measured after 30 to 180 mins by oral glucose tolerance test relative to control; assay type: functional; parameters: scale not given: the % may be the effect or the level left
In short: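 Oral glucose tolerance test. Mice: eight-week-old male C57BL/6 or ten-week-old male C57BLKS/J db/db, fasted overnight with water. Compound or 0.5% methylcellulose vehicle given orally, then an oral 2 g/kg glucose challenge 30 min later. Tail-tip blood glucose was read just before and at 30, 60, 90, 120 and 180 min. AUC was calculated from the time–glucose curve; n = 6.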

[22] = AUC (0 to t) in female Sprague-Dawley rat at 1000 mg/kg, po measured on day 14; assay type: ADME, organism-based; parameters: dose 1000 mg/kg, route oral; details: plasma; in short: as §2
[23] = Metabolic stability in dog liver microsomes assessed as compound remaining after 1 hr relative to control; assay type: ADME, Canis lupus familiaris; details: read-out: Stability
In short: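 Liver microsomes from mouse, dog or human were incubated with compound for 1 h, and the percentage of compound remaining was determined.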

[24] = AUC (0 to t) in male Sprague-Dawley rat at 500 mg/kg, po measured on day 1; assay type: ADME, organism-based; parameters: dose 500 mg/kg, route oral; details: plasma; in short: as §2
[25] = Clearance in ICR mouse at 3 mg/kg, iv and 10 mg/kg, po; assay type: ADME, organism-based; details: in vivo; in short: as §4
[26] = Tmax in male Sprague-Dawley rat at 250 mg/kg, po measured on day 1; assay type: ADME, organism-based; parameters: dose 250 mg/kg, route oral; details: in vivo; in short: as §1
[27] = Tmax in Sprague-Dawley rat at 3 mg/kg, iv and 10 mg/kg, po; assay type: ADME, organism-based; details: in vivo
In short: (§5)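 Male ICR mice and 7-week-old SD rats received a 3 mg/kg iv bolus or a 10 mg/kg oral gavage dose. Plasma was precipitated with 2 volumes of acetonitrile and analysed by HPLC. Parameters came from noncompartmental analysis.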

[28] = Oral bioavailability in ICR mouse at 10 mg/kg; assay type: ADME, organism-based; details: in vivo; in short: as §5

Cytochrome P450 2C19, sequence (P33261 whole entry): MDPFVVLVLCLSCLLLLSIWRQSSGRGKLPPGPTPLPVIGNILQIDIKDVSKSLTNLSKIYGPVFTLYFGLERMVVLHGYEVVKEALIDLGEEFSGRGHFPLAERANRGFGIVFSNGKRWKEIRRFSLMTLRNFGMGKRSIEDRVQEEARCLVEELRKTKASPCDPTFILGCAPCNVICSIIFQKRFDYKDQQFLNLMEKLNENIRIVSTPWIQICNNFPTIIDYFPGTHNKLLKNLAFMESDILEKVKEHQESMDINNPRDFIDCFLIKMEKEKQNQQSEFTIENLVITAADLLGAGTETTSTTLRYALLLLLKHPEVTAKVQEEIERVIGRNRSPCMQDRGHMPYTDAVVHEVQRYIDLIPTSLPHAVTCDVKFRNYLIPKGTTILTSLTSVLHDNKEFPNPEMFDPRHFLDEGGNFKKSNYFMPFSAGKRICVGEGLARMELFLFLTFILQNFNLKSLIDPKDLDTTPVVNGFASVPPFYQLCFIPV

For COCCOCn1ccc(NC(=O)c2cc(Oc3ccc(S(C)(=O)=O)cc3)cc(-c3ncccc3C)c2)n1, the Tmax [1] was 3 h, the Tmax [2] was 3.7 h and the “fold change (FC)” value [3] was 3. The Cmax [4] was 4100 ng/mL, the Tmax [5] was 1.3 h and the Activity (Mus musculus [6]) was “Non-toxic”. The Activity (Salmonella typhimurium [7]) was “Non-toxic”, the Activity (Rattus norvegicus [8]) was “Non-toxic” and the Activity (Rattus norvegicus [9]) was “Non-toxic”. The Cmax [10] was 1820 ng/mL, the Cmax [11] was 7590 ng/mL and the Cmax [12] was 11700 ng/mL. For the same compound, the “fold change (FC)” value (MIN6) was 9, the Cmax [13] was 3450 ng/mL and the AUC(0-t) [14] was 35400 ng·h/mL. The AUC(0-t) [15] was 19800 ng·h/mL, the Activity (Salmonella typhimurium [16]) was “Non-toxic” and the Activity (Mus musculus [17]) was “Non-toxic”. For the same compound, the Cmax [18] was 3060 ng/mL, the Activity (Salmonella typhimurium [19]) was “Non-toxic” and the Activity (Mus musculus [20]) was over 60 mg/dL. The “inhibition (INH)” value (Cytochrome P450 2C19) was “Not Active”, the Activity (Mus musculus [21]) was 39.8% and the AUC(0-t) [22] was 24000 ng·h/mL. For the same compound, the remaining at 1 h [23] was over 60%, the AUC(0-t) [24] was 16900 ng·h/mL and the clearance [25] was 3.33 mL/min/kg. For the same compound, the Tmax [26] was 2.7 h, the Tmax [27] was 0.42 h and the bioavailability [28] was 24%.
